In ChEMBL document CHEMBL4368943 (J Med Chem, 2019):

Columns and labels:
[1] = target: T1, von Hippel-Lindau disease tumor suppressor/Estrogen receptor/Cullin-2 (Homo sapiens, UniProt P03372+P40337+Q13617); test: Protac activity against VHL/cullin2/ERalpha in human MCF7 cells assessed as ERalpha degradation by measuring ER protein/GADPH ratio at 1 nM after 4 hrs by Western blot analysis relative to control; assay type: cell-based
Procedure, shortened: (§1)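 MCF-7 cells (DMEM, 10% FBS, passages 3−8) exposed 4 h. Lysed in RIPA with protease inhibitors; equal protein on 10% SDS-PAGE, PVDF, anti-ERα blot. Membranes stripped and reprobed for GAPDH. ERα/GAPDH ratio normalized to DMSO = 100; DC50 from densitometry of the dose series.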

[2] = target: T1, von Hippel-Lindau disease tumor suppressor/Estrogen receptor/Cullin-2; test: Protac activity against VHL/cullin2/ERalpha in human MCF7 cells assessed as ERalpha degradation by measuring ER protein/GADPH ratio at 10 nM after 4 hrs by Western blot analysis relative to control; assay type: cell-based; procedure, shortened: as §1
[3] = target: T1, von Hippel-Lindau disease tumor suppressor/Estrogen receptor/Cullin-2; test: Protac activity against VHL/cullin2/ERalpha in human MCF7 cells assessed as ERalpha degradation by measuring ER protein/GADPH ratio at 100 nM after 4 hrs by Western blot analysis relative to control; assay type: cell-based; procedure, shortened: as §1
[4] = Binding affinity to His-TEV-tagged VHL (54 to 213 residues) (unknown origin)/Elongin B (1 to 118 residues)/Elongin C (1 to 96 residues) expressed in Escherichia coli BL21(DE3) by FP assay; design: species or system Homo sapiens
Procedure, shortened: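 Competitive FP. Tracer is a fluorescent VHL ligand (Kd 2.3 nM). VHL–ElonginB/C complex and tracer each at 5 nM final, preincubated. Compound in DMSO (5 µL into 95 µL) for 60 min at room temperature with shaking. Ex 485/em 530 nm. IC50 by nonlinear regression; Ki from probe KD and protein/probe concentrations. Duplicate, three independent experiments.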

T1 sequence (P03372 whole entry, looked up): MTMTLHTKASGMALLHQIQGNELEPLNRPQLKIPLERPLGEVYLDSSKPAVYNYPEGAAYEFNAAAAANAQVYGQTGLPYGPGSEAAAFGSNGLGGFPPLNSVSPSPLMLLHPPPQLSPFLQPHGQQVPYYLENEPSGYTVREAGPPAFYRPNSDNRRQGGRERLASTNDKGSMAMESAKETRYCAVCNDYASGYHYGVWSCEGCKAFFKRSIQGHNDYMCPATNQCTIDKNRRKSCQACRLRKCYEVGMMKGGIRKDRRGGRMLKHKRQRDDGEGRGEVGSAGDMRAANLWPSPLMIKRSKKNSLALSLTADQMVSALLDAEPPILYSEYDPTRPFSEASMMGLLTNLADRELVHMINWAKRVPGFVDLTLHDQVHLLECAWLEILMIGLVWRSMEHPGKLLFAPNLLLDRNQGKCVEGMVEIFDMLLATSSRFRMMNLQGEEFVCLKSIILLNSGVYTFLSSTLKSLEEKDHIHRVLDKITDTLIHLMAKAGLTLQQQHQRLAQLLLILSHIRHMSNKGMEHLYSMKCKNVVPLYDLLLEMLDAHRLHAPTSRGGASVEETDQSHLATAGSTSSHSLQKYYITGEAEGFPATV
T1 sequence (P40337 whole entry, looked up): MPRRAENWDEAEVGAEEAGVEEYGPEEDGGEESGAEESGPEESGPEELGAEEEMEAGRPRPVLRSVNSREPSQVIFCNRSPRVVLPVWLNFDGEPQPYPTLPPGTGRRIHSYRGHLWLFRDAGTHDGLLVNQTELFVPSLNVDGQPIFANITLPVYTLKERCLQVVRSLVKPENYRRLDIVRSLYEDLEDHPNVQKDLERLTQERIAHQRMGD
T1 sequence (Q13617 whole entry, looked up): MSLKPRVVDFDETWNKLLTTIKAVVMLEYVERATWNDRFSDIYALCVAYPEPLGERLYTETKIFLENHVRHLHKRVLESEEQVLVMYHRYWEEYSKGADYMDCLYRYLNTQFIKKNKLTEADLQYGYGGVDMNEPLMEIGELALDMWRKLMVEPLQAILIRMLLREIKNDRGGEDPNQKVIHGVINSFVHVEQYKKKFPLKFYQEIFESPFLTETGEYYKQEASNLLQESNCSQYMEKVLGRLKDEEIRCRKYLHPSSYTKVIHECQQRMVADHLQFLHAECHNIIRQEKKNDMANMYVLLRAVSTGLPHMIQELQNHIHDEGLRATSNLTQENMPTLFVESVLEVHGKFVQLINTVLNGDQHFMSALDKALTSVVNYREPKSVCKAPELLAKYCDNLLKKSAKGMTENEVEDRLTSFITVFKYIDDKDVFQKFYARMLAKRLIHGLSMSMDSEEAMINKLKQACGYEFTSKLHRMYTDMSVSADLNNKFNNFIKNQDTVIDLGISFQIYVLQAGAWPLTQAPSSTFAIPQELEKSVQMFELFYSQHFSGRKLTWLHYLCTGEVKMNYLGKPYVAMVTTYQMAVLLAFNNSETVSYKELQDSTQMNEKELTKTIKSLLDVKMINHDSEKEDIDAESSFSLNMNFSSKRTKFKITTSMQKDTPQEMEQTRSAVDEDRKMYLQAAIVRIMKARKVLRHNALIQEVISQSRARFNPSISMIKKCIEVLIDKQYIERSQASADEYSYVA

SMILES	Ratio [1]	Ratio [2]	Ratio [3]	IC50 [4] [µM]
CC(=O)N[C@H](C(=O)N1C[C@H](O)C[C@H]1C(=O)N[C@@H](C)c1ccc(C2CC2)cc1)C(C)(C)C	–	–	–	6.11
CCN(CCOc1ccc(C(=O)c2c(-c3ccc(O)cc3)sc3cc(O)ccc23)cc1)CCC1CCN(CCCC(=O)N[C@H](C(=O)N2C[C@H](O)C[C@H]2C(=O)N[C@@H](C)c2ccc(-c3scnc3C)cc2)C(C)(C)C)CC1	227	91	98	–
CCN(CCCCCCCCC(=O)N[C@H](C(=O)N1C[C@H](O)C[C@H]1C(=O)N[C@@H](C)c1ccc(-c2scnc2C)cc1)C(C)(C)C)CCOc1ccc(C(=O)c2c(-c3ccc(O)cc3)sc3cc(O)ccc23)cc1	23	7	3	–
Cc1ncsc1-c1ccc([C@H](C)NC(=O)[C@@H]2C[C@@H](O)CN2C(=O)[C@@H](NC(=O)CCCCCCCN(CCOc2ccc(C(=O)c3c(-c4ccc(O)cc4)sc4cc(O)ccc34)cc2)CC2CCC2)C(C)(C)C)cc1	76	1.3	0.2	–
CCN(CCCCc1cnn(CC(=O)N[C@H](C(=O)N2C[C@H](O)C[C@H]2C(=O)N[C@@H](C)c2ccc(-c3scnc3C)cc2)C(C)(C)C)c1)CCOc1ccc(C(=O)c2c(-c3ccc(O)cc3)sc3cc(O)ccc23)cc1	99	20	12	–
CCN(CCCCCCCC(=O)N[C@H](C(=O)N1C[C@H](O)C[C@H]1C(=O)N[C@@H](C)c1ccc(C(C)C)cc1)C(C)(C)C)CCOc1ccc(C(=O)c2c(-c3ccc(O)cc3)sc3cc(O)ccc23)cc1	138	109	78	–
CCN(CCCCCCCCCC(=O)N[C@H](C(=O)N1C[C@H](O)C[C@H]1C(=O)N[C@@H](C)c1ccc(-c2scnc2C)cc1)C(C)(C)C)CCOc1ccc(C(=O)c2c(-c3ccc(O)cc3)sc3cc(O)ccc23)cc1	25	0.4	0.3	–
CCC(=C(c1ccccc1)c1ccc(OCCN(CC)CCCCCCCC(=O)N[C@H](C(=O)N2C[C@H](O)C[C@H]2C(=O)N[C@@H](C)c2ccc(-c3scnc3C)cc2)C(C)(C)C)cc1)c1ccccc1	103	97	2.4	–
CCN(CCCCCCCC(=O)N[C@H](C(=O)N1C[C@H](O)C[C@H]1C(=O)N[C@@H](C)c1ccc(C2CC2)cc1)C(C)(C)C)CCOc1ccc(C(=O)c2c(-c3ccc(O)cc3)sc3cc(O)ccc23)cc1	130	75	70	–
CCN(CCCCCCCC(=O)N[C@H](C(=O)N1C[C@H](O)C[C@H]1C(=O)NCc1ccc(-c2scnc2C)cc1)C(C)(C)C)CCOc1ccc(C(=O)c2c(-c3ccc(O)cc3)sc3cc(O)ccc23)cc1	79	71	62	–
CCN(CCCCC(=O)N[C@H](C(=O)N1C[C@H](O)C[C@H]1C(=O)N[C@@H](C)c1ccc(-c2scnc2C)cc1)C(C)(C)C)CCOc1ccc(C(=O)c2c(-c3ccc(O)cc3)sc3cc(O)ccc23)cc1	90	129	92	–
CCC(=C(c1ccc(O)cc1)c1ccc(OCCN(CC)CCCCCCCC(=O)N[C@H](C(=O)N2C[C@H](O)C[C@H]2C(=O)N[C@@H](C)c2ccc(-c3scnc3C)cc2)C(C)(C)C)cc1)c1ccccc1	55	24	0.6	–
Cc1ncsc1-c1ccc([C@H](C)NC(=O)[C@@H]2C[C@@H](O)CN2C(=O)[C@@H](NC(=O)CCCCCCCN(CCOc2ccc(C(=O)c3c(-c4ccc(O)cc4)sc4cc(O)ccc34)cc2)C2CCCC2)C(C)(C)C)cc1	75	0.3	0.1	–
Cc1ncsc1-c1ccc([C@H](C)NC(=O)[C@@H]2C[C@@H](O)CN2C(=O)[C@@H](NC(=O)CCCCCCCN(CCOc2ccc(C(=O)c3c(-c4ccc(O)cc4)sc4cc(O)ccc34)cc2)C(C)C)C(C)(C)C)cc1	28	0.5	0.2	–
CCN(CCCCCCCC(=O)N[C@H](C(=O)N1C[C@H](O)C[C@H]1C(=O)N[C@@H](C)c1ccc(C#N)cc1)C(C)(C)C)CCOc1ccc(C(=O)c2c(-c3ccc(O)cc3)sc3cc(O)ccc23)cc1	110	86	80	–
CCN(CCOc1ccc(C(=O)c2c(-c3ccc(O)cc3)sc3cc(O)ccc23)cc1)CCN1CCN(CCCC(=O)N[C@H](C(=O)N2C[C@H](O)C[C@H]2C(=O)N[C@@H](C)c2ccc(-c3scnc3C)cc2)C(C)(C)C)CC1	208	50	24	–

The next lines start with the values.

Ratio [1]	Ratio [2]	Ratio [3]	IC50 [4] [µM]	SMILES
70	0.5	0.4	–	CCN(CCCC#Cc1cnn(CCC(=O)N[C@H](C(=O)N2C[C@H](O)C[C@H]2C(=O)N[C@@H](C)c2ccc(-c3scnc3C)cc2)C(C)(C)C)c1)CCOc1ccc(C(=O)c2c(-c3ccc(O)cc3)sc3cc(O)ccc23)cc1
136	112	80	–	CCN(CCCCCCCC(=O)N[C@H](C(=O)N1C[C@H](O)C[C@H]1C(=O)N[C@@H](C)c1ccc(C(C)(C)C)cc1)C(C)(C)C)CCOc1ccc(C(=O)c2c(-c3ccc(O)cc3)sc3cc(O)ccc23)cc1
90	24	8	–	C#Cc1ccc([C@H](C)NC(=O)[C@@H]2C[C@@H](O)CN2C(=O)[C@@H](NC(=O)CCCCCCCN(CC)CCOc2ccc(C(=O)c3c(-c4ccc(O)cc4)sc4cc(O)ccc34)cc2)C(C)(C)C)cc1
74	10	0.2	–	CCN(CCCCCCCC(=O)N[C@H](C(=O)N1C[C@H](O)C[C@H]1C(=O)N[C@@H](C)c1ccc(-c2scnc2C)cc1)C(C)(C)C)CCOc1ccc(Cn2c(-c3ccc(O)cc3)c(C)c3cc(O)ccc32)cc1
15	4	0.1	–	Cc1ncsc1-c1ccc([C@H](C)NC(=O)[C@@H]2C[C@@H](O)CN2C(=O)[C@@H](NC(=O)CCCCCCCN(CCOc2ccc(C(=O)c3c(-c4ccc(O)cc4)sc4cc(O)ccc34)cc2)C2CCC2)C(C)(C)C)cc1
94	0.4	0.4	–	CCN(CCOCCOCC(=O)N[C@H](C(=O)N1C[C@H](O)C[C@H]1C(=O)N[C@@H](C)c1ccc(-c2scnc2C)cc1)C(C)(C)C)CCOc1ccc(C(=O)c2c(-c3ccc(O)cc3)sc3cc(O)ccc23)cc1
63	139	135	–	CCN(CCCC(=O)N[C@H](C(=O)N1C[C@H](O)C[C@H]1C(=O)N[C@@H](C)c1ccc(-c2scnc2C)cc1)C(C)(C)C)CCOc1ccc(C(=O)c2c(-c3ccc(O)cc3)sc3cc(O)ccc23)cc1
139	45	24	–	CCN(CCC#Cc1cnn(CC(=O)N[C@H](C(=O)N2C[C@H](O)C[C@H]2C(=O)N[C@@H](C)c2ccc(-c3scnc3C)cc2)C(C)(C)C)c1)CCOc1ccc(C(=O)c2c(-c3ccc(O)cc3)sc3cc(O)ccc23)cc1
27	153	46	–	Cc1ncsc1-c1ccc([C@H](C)NC(=O)[C@@H]2C[C@@H](O)CN2C(=O)[C@@H](NC(=O)CCCCCCCN(C)CCOc2ccc(C(=O)c3c(-c4ccc(O)cc4)sc4cc(O)ccc34)cc2)C(C)(C)C)cc1
20	0.2	0.1	–	Cc1ncsc1-c1ccc([C@H](C)NC(=O)[C@@H]2C[C@@H](O)CN2C(=O)[C@@H](NC(=O)CCCCCCCN(CCOc2ccc(C(=O)c3c(-c4ccc(O)cc4)sc4cc(O)ccc34)cc2)C2CC2)C(C)(C)C)cc1
21	0.2	0	–	Cc1ncsc1-c1ccc([C@H](C)NC(=O)[C@@H]2C[C@@H](O)CN2C(=O)[C@@H](NC(=O)CCCCCCCN(CCOc2ccc(C(=O)c3c(-c4ccc(O)cc4)sc4cc(O)ccc34)cc2)C(C)(C)C)C(C)(C)C)cc1
74	5	0.3	–	CCN(CCCCCCCC(=O)N[C@H](C(=O)N1C[C@H](O)C[C@H]1C(=O)N[C@@H](C)c1ccc(-c2scnc2C)cc1)C(C)(C)C)CCOc1ccc([C@@H]2c3ccc(O)cc3CC[C@@H]2c2ccccc2)cc1
26	66	12	–	CCN(CCCCCC(=O)N[C@H](C(=O)N1C[C@H](O)C[C@H]1C(=O)N[C@@H](C)c1ccc(-c2scnc2C)cc1)C(C)(C)C)CCOc1ccc(C(=O)c2c(-c3ccc(O)cc3)sc3cc(O)ccc23)cc1
68	0.6	0.1	–	Cc1ncsc1-c1ccc([C@H](C)NC(=O)[C@@H]2C[C@@H](O)CN2C(=O)[C@@H](NC(=O)CCCCCCCN(CCOc2ccc(C(=O)c3c(-c4ccc(O)cc4)sc4cc(O)ccc34)cc2)C2CCCCC2)C(C)(C)C)cc1
183	2.4	1.7	–	CCN(CCOCCOCCC(=O)N[C@H](C(=O)N1C[C@H](O)C[C@H]1C(=O)N[C@@H](C)c1ccc(-c2scnc2C)cc1)C(C)(C)C)CCOc1ccc(C(=O)c2c(-c3ccc(O)cc3)sc3cc(O)ccc23)cc1
32	8	6	–	CCN(CCCCCCC(=O)N[C@H](C(=O)N1C[C@H](O)C[C@H]1C(=O)N[C@@H](C)c1ccc(-c2scnc2C)cc1)C(C)(C)C)CCOc1ccc(C(=O)c2c(-c3ccc(O)cc3)sc3cc(O)ccc23)cc1
99	87	79	–	CCN(CCCCCCCC(=O)N[C@H](C(=O)N1C[C@H](O)C[C@H]1C(=O)N[C@@H](C)c1ccc(Cl)cc1)C(C)(C)C)CCOc1ccc(C(=O)c2c(-c3ccc(O)cc3)sc3cc(O)ccc23)cc1
